These results are taken from article PMC3269312 (International journal of inorganic chemistry, 2011).

The subject of assay [1] is ct-DNA. As to conditions: cited from earlier work.
Assay [2] relates to ct-DNA. In words: Fluorescence competition experiment with ethidium bromide. In kind it is binding, calf. The method, boiled down: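 Ethidium bromide is pre-bound to calf-thymus DNA, and the intercalated adduct is excited near 520 nm. Test compound is added as quencher, and the loss of adduct emission is followed. Relative fluorescence (F0/F) is plotted against quencher concentration per the Stern-Volmer equation, giving the quenching constant.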

In the case of `CC[n+]1c(-c2ccccc2)c2cc(N)ccc2c2ccc(N)cc21` [EB, ethidium bromide], the “KEB, binding constant of EB to DNA” value in the assay on ct-DNA [1] was 1.2e+06 M⁻¹.

On to Zn(acnTSC)2Cl2 [Complex 1], for which, in the assay on ct-DNA [2] (EB-DNA adduct, λex = 520 nm, [EB] = 0.33 μM, [DNA] = 10 μM, 298 K), the “KSV, Stern-Volmer quenching constant” value is “(7.48 ± 0.29) × 10^3 M^−1”. The “apparent binding constant (Kapp) with ct-DNA” value with ct-DNA [2] (from [complex] at 50% of initial EB-DNA fluorescence, KEB = 1.2 × 10^6 M^−1) turned out to be 3530 M⁻¹.
